Assay outcomes from PubChem.
Sampled rows, rich in hits. Any-hit rate of the full collection: about 3.8%.
Yeast growth inh – chemicals that inhibit yeast BB579 growth in restrictive medium (lifespan-shortening candidates). S. cerevisiae BB579 growth, OD615, 48 h. inhibition, % at 10 µM. 140,000 tested, 0.51% active;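 active = inhibition above a set limit, 3 SD over the mean compound inhibition, cut at about 44% in these data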
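Test system: DeaD yeast strain BB579 / Buffer or medium: restrictive glucose-based CSMM-D medium / Doses: single 10 µM dose / Schedule: 4 h cell preincubation, 48 h compound exposure, 30 °C humidified / Technique: culture absorbance at 615 nm / Controls: amphotericin B positive control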
Yeast lifespan up – extends the lifespan of yeast. S. cerevisiae growth with nicotinamide, OD615; deaD strain in restrictive glucose medium. inhibition of the nicotinamide effect, % at 10 µM. 130,000 tested, 0.68% active;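 active = inhibition above a set limit, placed 3 SD over the median of all compounds, cut at about 26% in these data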
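assay system = DeaD-strain S. cerevisiae | buffer or medium = restrictive glucose medium | reagent = 1.5 mM nicotinamide | compound = 10 µM single point, 0.25% DMSO | incubation = 48 h compound exposure at 30 °C, humidified | signal = OD615 measurement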
Measles CPE – protection of cells from measles virus. Measles virus-infected cells, CPE protection, absorbance. protection (pct of control), % at 4 µM. 140,000 tested, 1.5% active; in the data active = protection mostly above about 24%, no sharp cut-off; inactive = mostly below about 26%
RAM inhibit – yeast RAM network inhibition. AID 868. inhibition, % at 50 µM. S. cerevisiae dse1pr::URA3 reporter, 5-FOA growth OD615, 2 d; analog-sensitive cbk1-as2 kinase mutant strain. 190,000 tested, 1.8% active;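 active = inhibition above a set limit, 3 SD over mean compound inhibition, cut at about 8.4% in these data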;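 note: inhibition rescues growth on 5-FOA so higher OD means more RAM inhibition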
RAM 5-FOA – restores 5-FOA growth of efflux-deficient yeast; shares compounds with RAM inhibit; 1,200 tested, under 10 active; AID 1305; S. cerevisiae efflux-deficient reporter strain, 5-FOA growth OD615, 2 days; max inhibition, %; call rule not given here
Numbers stand for hits; – = inactive; · = not tested or not shown.

SMILES | Yeast growth inh | Yeast lifespan up | Measles CPE | RAM inhibit | RAM 5-FOA
Cc1[nH]n(-c2ccccc2)c(=O)c1/C=N/O | – | – | – | – | ·
CCCOc1ccc(N2C(=O)CC(N(CCc3ccccc3)C(=O)c3ccccc3)C2=O)cc1 (stereo not drawn) | · | · | · | 12 | –
C1CCN(CCCNC2C3CC4CC(C3)CC2C4)C1 (stereo not drawn) | – | – | – | – | ·
O=C(OCc1ccccc1)C1=[N+]([O-])OC(C(=O)OCc2ccccc2)C1c1c[nH]c2ccccc12 (stereo not drawn) | – | – | – | 12 | –
O=C(NCCCn1ccnc1)c1ccc(N2CCCCC2)c([N+](=O)[O-])c1 | · | · | · | – | ·
Cc1cc(Br)ccc1OCC(=O)N1CCCCCC1 | – | – | – | 21 | –
CCCNC(=O)CN(C1CCCCC1)S(C)(=O)=O | – | – | – | – | ·
O=C(c1cccs1)n1nc(-c2ccc(Cl)cc2)nc1NCc1ccco1 | – | – | – | 13 | –
COc1ccc(NC(=O)c2ccccn2)cc1OC | – | – | – | – | ·
CCOC(=O)c1c(C)[nH]c(C)c1C(=O)COC(=O)/C=C/c1cccc(C(F)(F)F)c1 | – | – | – | 23 | –
CC(C)c1nnc(NC(=O)CCC(=O)NCC2CCCO2)s1 (stereo not drawn) | – | – | – | – | ·
O=C(COC(=O)CCCN1C(=O)c2cccc3cccc(c23)C1=O)Nc1cccc(C(F)(F)F)c1 | – | – | – | 12 | –
CC(C)(C)c1ccc(OCc2ccc(C(=O)N/N=C3\CC4CC=CC34)cc2)cc1 (stereo not drawn) | – | – | – | – | ·
COc1ccc(Cl)cc1-n1c(C)ccc1C | – | – | – | – | ·
COc1ccc(/C=C/C(=O)c2sc(-c3ccccc3)nc2C)cc1 | – | – | – | 13 | –
O=C(/C=C/c1ccccc1)N1CCN(c2cccc(Cl)n2)CC1 | – | – | – | 12 | –
O=C(COc1ccc([N+](=O)[O-])cc1)NNC(=O)c1cccs1 | · | · | · | – | ·
CCOc1ccc(C2C(C(C)=O)=C(O)C(=O)N2CCc2c[nH]c3ccccc23)cc1 (stereo not drawn) | · | · | · | – | ·
CCN(CC)S(=O)(=O)c1cc(C(=O)OCC(=O)Nc2cccc(Br)c2)ccc1F | – | – | – | 14.7 | –
Cc1oc2ccc(OC(=O)c3cccs3)cc2c1C(=O)OC(C)C | – | – | – | 14.4 | –
CCN(c1ccccc1)S(=O)(=O)c1ccc(NCC2COc3ccccc3O2)nc1 (stereo not drawn) | – | – | – | 13 | –
COc1ccc(CCN2C(=O)/C(=C\c3ccco3)SC2=S)cc1OC | · | · | · | 11.9 | –
Cc1ccccc1NC(=S)NCCSc1ccc(Cl)cc1 | · | · | · | – | ·
C=CCn1cccc(/C=C/C(=O)c2ccc(C(C)(C)C)cc2)c1=S | – | – | – | 17 | –
O=C(NCCn1cc(SCc2ccc(F)cc2)c2ccccc21)c1c(F)cccc1F | – | – | – | – | ·
SMILES | Yeast growth inh | Yeast lifespan up | Measles CPE | RAM inhibit | RAM 5-FOA
Cc1cccc2nc(-c3ccccc3)nc(N[C@@H](CO)c3ccccc3)c12 | – | – | – | – | ·
O=C(c1ccc(-n2cnnn2)cc1)N1CCOCC1 | – | – | – | – | ·
Cc1cccc(N(C)C(=S)Oc2ccc3ccccc3c2)c1 | – | – | – | 12 | –
COc1ccc(N=C2S/C(=C\c3ccc(C)s3)C(=O)N2CC(C)C)cc1 | – | – | – | 15 | –
N/C(=N\OC(=O)COc1ccc2ccccc2c1Br)c1cccnc1 | · | · | · | – | ·
CCOC(=O)C1=C(c2ccccc2)N=c2s/c(=C\c3cc(OC)c(OC)c(OC)c3)c(=O)n2C1c1cccs1 (stereo not drawn) | – | – | – | 12 | –
COCCNC(=O)COC(=O)c1cc(-c2ccc(OC)cc2)nc2ccccc12 | · | · | · | – | ·
Cc1ccc(-n2ncc3c(=O)[nH]c(SCC(=O)N4CCN(c5ccccc5)CC4)nc32)cc1 | – | · | – | – | ·
O=C(Cn1cc(C(=O)c2ccco2)c2ccccc21)NC1CCCCC1 | · | · | · | 11.6 | –
CC(C)CCn1c(S(=O)(=O)O)nc2ccccc21 | – | – | – | – | ·
CCCCCCn1c(=O)c(C(=O)N/N=C/c2cccc(F)c2)c(O)c2ccccc21 | · | · | · | 16 | –
Cc1ccc(C2=NN(Cc3nnc(-c4ccccc4)o3)C(=O)SC2)cc1 | – | – | – | 12 | –
CC(C(=O)NCC1CCCCC1)N(C)CC(=O)Nc1ccc(N2CCOCC2)cc1 (stereo not drawn) | · | · | · | – | ·
CCc1ccc(N/C(SCc2cccc(F)c2)=C(/C#N)C(=O)NCc2ccco2)cc1 | – | – | – | 16.5 | –
Cc1cc(C)cc(N(CC(=O)NC(C)(C)C)C(=O)CNC(=O)c2cccs2)c1 | · | · | · | – | ·
Fc1ccc(CSc2nc3ccccc3[nH]2)cc1 | – | – | – | – | ·
Cc1cccc(OCCC(=O)Nc2ccc(C)c(S(=O)(=O)N3CCCCC3)c2)c1 | – | – | – | 15.5 | –
Cc1ccc(N2C(=O)NC(NC(=O)C3CC3)(C(F)(F)F)C2=O)cc1 (stereo not drawn) | – | – | – | – | ·
CC(C)C[C@H](NC(=O)c1[nH]cnc1C(=O)N[C@H](C)c1ccccc1)C(=O)OCc1ccccc1 | · | · | · | 12 | –
OCCN1CCN(Cc2cc(Cl)c3cccnc3c2O)CC1 | – | – | – | – | ·
CCCCOc1ccc(CNn2c(C)nc3ccccc3c2=O)cc1 | – | – | – | 14.9 | –
O=C(O)C1=C[C@@H](c2ccc3c(c2)OCO3)C[C@@H](OCc2ccc(CO)cc2)O1 | · | · | · | – | ·
COc1ccc(CNC(=O)c2cccc(-c3ccc(C)c4ccccc34)n2)cc1 | – | – | – | 12.2 | –
COc1ccc(/C=C/C(=O)c2ccccc2)cc1Cn1nnc2ccccc21 | – | – | – | – | ·
CC(C)(C)NC(=O)C(c1ccccn1)N(C(=O)C1CSC(=O)C1)c1ccc(F)cc1 (stereo not drawn) | – | – | – | – | ·
SMILES | Yeast growth inh | Yeast lifespan up | Measles CPE | RAM inhibit | RAM 5-FOA
CCCCCCNC(=O)CC(c1ccccc1)c1cc(Br)ccc1O (stereo not drawn) | – | · | – | 11 | –
Cc1ccc(-n2ncc3c(=O)[nH]c(SCC(=O)N4CCCc5ccccc54)nc32)cc1 | – | – | – | 12 | –
COc1ccc(CC(=O)n2nc(-c3ccc(Cl)cc3)nc2NCc2ccco2)cc1 | – | – | – | 14 | –
CCCCCC(=O)Nc1sc(C)c(C)c1C#N | – | – | – | – | ·
O=C(CSc1ccc(Cl)cc1Cl)N1CCC(c2nc3ccccc3s2)CC1 | – | – | – | 13 | –
C=CCOc1ccc(C(=O)CC)cc1OC | – | – | – | – | ·
Cc1ccccc1CSc1ccc2nnc(-c3ccccn3)n2n1 | · | · | · | – | ·
COC(=O)[C@@H](NC(=O)Nc1ccc(OC(F)(F)F)cc1)C(C)C | – | – | – | – | ·
Cc1ccccc1NC(=O)/C(C#N)=C/c1ccsc1 | – | – | – | – | ·
CCOC(=O)N1CCN(C(=S)Nc2cc(S(=O)(=O)N3CCOCC3)ccc2Cl)CC1 | · | · | · | – | ·
Cn1cccc1C(=O)OCC(=O)N1CC(=O)Nc2ccccc21 | · | · | · | – | ·
Brc1ccc(-c2csc(N3CCc4ccccc4C3)n2)cc1 | – | – | – | 15 | –
